Source: PubChem (several laboratories)
The full list was thinned out, with hits kept by preference.
CHOP UPR activ: activators of apoptotic arm of unfolded protein response (CHOP). CHO-CHOP luciferase reporter, UPR activation, luminescence; percent of tunicamycin response over DMSO baseline. activation, % at 10 µM. hit rate 0.34% among 330,000. AID 449763;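 active = at 10 µM dose, activation of 40% or more, normalized to positive control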
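System: CHO CHOP reporter cells. Amount: 500 cells per well. Buffer or medium: F12 medium, 10% FBS. Compound dosing: one dose, 10 µM in 0.5% DMSO. Incubation: 6 h compound exposure at 37 °C after overnight seeding. Technique: Steady-Glo luciferase luminescence. Benchmarks: tunicamycin and DMSO controls.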
A1 inh: inhibitors of the anti-apoptotic protein A1, read as caspase activation | MEF A1-2A-BIM cells, Caspase-Glo 3/7 luminescence, 3 h; percent of clofoctol response, vehicle zero | caspase activation, % (concentration not given with the values) | hit rate 0.066% among 330,000;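 active = over half of replicate activation scores above 10%, or exactly half above 10 with the replicate mean above 10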
CHOP inhibitor: inhibitors of CHOP induction in ER stress response | hit rate 3.8% among 220,000 | inhibition, % at 10 µM | CHO-K1 CHOP-promoter luciferase, tunicamycin-induced, 15-18 h;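 active = compounds that reduced the stress-induced luciferase reporter signal by more than about 70% of percent inhibition, limit read from the data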
UPR XBP1 act: adaptive UPR (XBP1) activation | AID 463104 | hit rate 0.33% among 330,000 | activation, % at 20 µM | CHO-XBP1 luciferase reporter, IRE1-XBP1 UPR activation, luminescence; percent of tunicamycin response, DMSO as zero;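 active = versus positive control, 20 µM dose yields 30% or more activation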
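Material: IRE1-XBP1 luciferase reporter CHO line / Quantity: one thousand reporter cells per well / Buffer or medium: F12 with 10% serum / Compound: 20 µM single concentration, DMSO 1% / Times: 6 h treatment, 37 °C / Detection: Steady-Glo luciferase glow luminescence, 10 min after reagent addition / Benchmarks: tunicamycin high, DMSO low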
Large screens that a line does not name were inactive.

COc1ccc(/C=C2\SC(=S)N(CCCC(=O)NNC(=O)c3ccccc3O)C2=O)cc1	CHOP inhibitor 106
N#CC1=C(N)C(C#N)(C#N)[C@H](c2ccoc2)[C@H]2CN(Cc3ccccc3)CC=C12	UPR XBP1 act 37 (no result: CHOP inhibitor)
O=C(Nc1cccc(S(=O)(=O)N2CCCCC2)c1)Nc1ccc(Cl)cc1Cl	A1 inh inconclusive, CHOP inhibitor 88
O=C1OC(c2ccccc2)C2(CCCC2)C(=O)C12CCCC2 (stereo not drawn)	none
CCN(CC)c1ccc(C=NCCNS(=O)(=O)c2ccc(C)cc2)cc1	none (no result: CHOP inhibitor)
COc1cc(/C=C2\SC(=O)N(Cc3ccc(Cl)cc3)C2=O)cc([N+](=O)[O-])c1O	CHOP inhibitor 106.5 (no result: CHOP UPR activ, A1 inh, UPR XBP1 act)
O=C(CNc1cccc(F)c1)N1CCc2ccccc2C1	none (no result: CHOP inhibitor)
O=C(NCc1ccco1)c1cc2n(n1)C(C(F)(F)F)CC(c1ccc(Br)cc1)N2 (stereo not drawn)	CHOP inhibitor 77
CC(C)(C)c1ccc(C(=O)Oc2ccc3c(c2)OCC3=O)cc1	none
COc1ccccc1Oc1ccc2c(c1)C(=O)N(c1cccc(O)c1)C2=O	CHOP inhibitor 90
COc1ccc(NC(=O)c2oc3ccccc3c2NC(=O)C2CC2)c(OC)c1	none (no result: CHOP inhibitor)
c1ccc(CNc2nc(N3CCN(Cc4ccccc4)CC3)nc3ccccc23)cc1	none
CCCc1cc(=O)[nH]c(Nc2ccc(OC)c(Cl)c2)n1	CHOP inhibitor 78
S=C(NCc1ccco1)N1CCN(Cc2ccc(Cl)cc2Cl)CC1	CHOP inhibitor 74
COc1ccc(NS(=O)(=O)c2cccc(C(=O)N3CCCC3)c2)cc1	none (no result: CHOP inhibitor)
Cc1cccc(NC(=O)Cc2nnc(NC(=O)Nc3ccccc3F)s2)c1	none
COc1ccc(-n2ncc3c(N4CCN(c5cccc(C)c5C)CC4)ncnc32)cc1	none (no result: CHOP inhibitor)
COc1ccc(C2NC(=O)CCC2[N+](=O)[O-])cc1 (stereo not drawn)	none (no result: CHOP inhibitor)
O=C(CCc1ccccc1)Nc1nnc(-c2ccc3c(c2)CCCC3)o1	CHOP inhibitor 94
COC(=O)c1c(NC(=O)CN2CCCc3ccccc32)sc(C)c1C	CHOP inhibitor 70
CN1CCc2c(C#N)c(N3CCCCC3)nc(NCc3ccccc3)c2C1	CHOP inhibitor 84
O=C(NCc1ccccn1)c1cccc(NS(=O)(=O)c2ccc(Br)cc2)c1	none (no result: CHOP inhibitor)
Fc1ccc(/C=C\c2nccc3c2[nH]c2ccccc23)cc1	CHOP inhibitor 90
CCOc1ccc(NC(=O)c2sc(NC(C)=O)c(C(=O)OC)c2C)cc1	CHOP inhibitor 73.1
CSc1ccc(C2c3[nH]c4ccccc4c3CCN2C(=O)c2cc(C)n(C)n2)cc1 (stereo not drawn)	none
Cc1nn(C)c(C)c1NC(=O)CSc1nc(-c2ccccc2Cl)nc2c1cnn2-c1ccccc1	none
COCCNC(=O)/C(C#N)=C\c1ccc(CNC(=O)C(=O)Nc2ccc(C)c(C)c2)o1	none
C=C(C(=O)Oc1ccccc1C(C)(C)C)c1ccccc1	CHOP UPR activ 193, A1 inh inconclusive (no result: CHOP inhibitor)
Cn1c(=O)[nH]c(=O)c2c1nc(CN1CCN(c3cccc(Cl)c3)CC1)n2CCc1ccccc1	CHOP inhibitor 81.7
CCOc1ccc2nc(NC(=O)CN3C(=O)NC4(CCCC4)C3=O)sc2c1	none (no result: CHOP inhibitor)
Cc1ccc(NC(=O)CSc2nn(-c3ccccc3)c(=S)s2)cc1S(=O)(=O)N(C)C	CHOP inhibitor 76
O=c1cc(Nc2ccc3c(c2)OCO3)[nH]c(=O)n1-c1ccc(Br)cc1	CHOP inhibitor 77
CCCCNc1c2c3c(cccc3n(C)c1=O)C(=O)c1ccccc1-2	CHOP inhibitor 82
CCCCOc1ccccc1Cn1c(=O)oc2ccccc21	CHOP inhibitor 88
O=C(CNS(=O)(=O)c1cccc(Cl)c1)OCc1csc(-c2ccccc2)n1	CHOP inhibitor 90
O=C(NC(Nc1ncc(S(=O)(=O)c2ccc([N+](=O)[O-])cc2)s1)(C(F)(F)F)C(F)(F)F)c1ccc(Cl)cc1	CHOP inhibitor 88.1
CCOC(=O)c1sc(NC(=O)c2cc(-c3ccccc3C)nc3ccccc23)c(C#N)c1C	CHOP inhibitor 71.8
Cc1ccc2nc(-c3cccnc3SCC(=O)N3c4ccccc4CC3C)[nH]c2c1 (stereo not drawn)	none
Cc1cc(C)nc(N2CCC(C(=O)NC3CCCc4ccccc43)CC2)n1 (stereo not drawn)	CHOP inhibitor 73.4
CCOC(=O)[C@@H]1[C@H]2COc3cc(OC)ccc3[C@H]2N2C(=O)N(c3cccc(F)c3)C(=O)[C@]12C	none (no result: CHOP inhibitor)
